Screens (PubChem)
A selection: hits, their analogues and other compounds. The true share with any hit is near 9.8%.
L major viab – Leishmania major promastigote growth inhibition, primary screen; Leishmania major promastigotes, resazurin fluorescence viability; inhibition, % at 10 µM; hit rate 9% among 200,000; in the data active = inhibition above about 50%;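 note: promastigotes grown with compound for 44 hours at 28 °C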
WT yeast gro inh – growth inhibition of WT strain, primary screen, mitochondrial fusion inhibitor project, WT and mutant strains, chemical genetic. mitochondrial fusion phenotypic screen. inhibition, % at 10 µM. hit rate 2.1% among 190,000. AID 1362, 2008; in the data active = inhibition above about 58%; tested in S. cerevisiae
Rad51 HR inh – human RAD51 strand exchange inhibitors, primary screen, biochemical, fluorescence; hRad51 DNA strand exchange, fluorescence dequenching; inhibition, % at 10 µM; hit rate 0.085% among 200,000; AID 1385, 2008;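 active = inhibition above 40% at the single screening dose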
Target sequence (Q06609 whole entry, looked up): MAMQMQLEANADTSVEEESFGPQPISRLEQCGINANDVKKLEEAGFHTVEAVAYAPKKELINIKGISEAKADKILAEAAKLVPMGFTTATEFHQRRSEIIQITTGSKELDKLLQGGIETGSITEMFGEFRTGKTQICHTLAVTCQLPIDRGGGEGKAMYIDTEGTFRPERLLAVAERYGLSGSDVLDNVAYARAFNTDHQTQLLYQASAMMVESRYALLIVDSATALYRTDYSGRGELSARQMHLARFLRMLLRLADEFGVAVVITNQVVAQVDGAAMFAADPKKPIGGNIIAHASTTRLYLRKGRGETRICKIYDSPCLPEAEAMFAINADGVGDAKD
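material = hRad51 filaments on single-stranded DNA | timing = filaments 15 min 37 °C, then compound 30 min | signal = FRET fluorescence dequenching, excitation 485 nm, emission 520 nm | benchmarks = control wells and blank wells on each plate | evaluation = percent inhibition relative to plate controls and blanks | compound = 10 µM final, single point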
m-calpain inh – inhibitors of pig calpain II, primary screen, biochemical, fluorogenic peptide substrate, 1536-well; purified calpain II, 30 min; inhibition, % at 16 µM; hit rate 0.37% among 220,000; AID 1236, 2008;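 active = inhibition above about 50%, limit read from the data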
PMI act satM6P – human PMI activators, high substrate, primary screen, biochemical, fluorescence intensity, near-saturating mannose 6-phosphate; Mannose-6-phosphate isomerase (Homo sapiens), P34949; coupled PMI enzyme assay, resazurin fluorescence, 20 min; hits give high values; 1 = untreated enzyme, 0 = substrate-free blank; activation factor at 20 µM; hit rate 0.34% among 190,000; AID 1216, 2008;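 active = activation factor of 2 or more at 20 µM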
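Test system: human phosphomannose isomerase with PGI, G6PDH, diaphorase coupling enzymes; amount: 15 ng/mL PMI; incubation: enzyme reaction with compound 20 min at room temperature; technique: resorufin fluorescence (Ex 544/Em 590 nm) from resazurin via diaphorase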
PMI activator – activators of human PMI, primary screen, biochemical, fluorescence intensity, near-Km mannose 6-phosphate | activation factor at 20 µM | hit rate 0.005% among 190,000 | purified human PMI, coupled resazurin fluorescence, 20 min; hits give high values; 1 = vehicle control, 0 substrate-free wells;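 active = activation factor of 2 or more at 20 µM, relative to plate controls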
Of the large screens only hits and unclear results are named; the others gave an inactive call.

Fc1cccc(NC(=S)NCc2ccccc2Cl)c1	none (no result: L major viab, WT yeast gro inh, PMI act satM6P, PMI activator)
CCOC(=O)c1[nH]ncc1CN1CCCC(C(=O)c2ccc(C(C)(C)C)cc2)C1 (stereo not drawn)	L major viab 74
COc1ccc(/C(C#N)=C/c2ccccn2)cc1	none (no result: L major viab, WT yeast gro inh, PMI act satM6P, PMI activator)
CC(C)Oc1ccc(C(=O)Nc2ccc(N3CCCCC3)cc2)cc1	L major viab 51
Cc1ccc(-c2nnc(Nc3ccc4c(c3)nc(C)n4C)c3ccccc23)cc1	L major viab 101
CCOc1cc(S(=O)(=O)n2nc(C)cc2C)ccc1Br	none
COC(=O)c1cnn(-c2nc(OC)cc(OC)n2)c1C	none
CCOC(=O)/C(C#N)=C1\Nc2ccccc2N=C1N(CC(C)C)CC(C)C	L major viab 81, WT yeast gro inh 76
NC(=O)c1cc(NC(=O)CCCc2nc3ccccc3s2)cc(C(N)=O)c1	none (no result: L major viab, WT yeast gro inh, PMI act satM6P, PMI activator)
CCOC(=O)N1CCN(CC(O)COCc2ccccc2)CC1 (stereo not drawn)	L major viab 66
COc1cccc(/C=C/C(=O)N2CCN(c3n[nH]c(=O)[nH]c3=O)CC2)c1OC	none
Fc1cccc(F)c1CN1CCN(c2ncccn2)CC1	none
Nc1ccc(C(=O)c2cccs2)cc1[N+](=O)[O-]	none
COc1ccccc1N1C(=O)C2C(C(=O)c3ccccc3)=NN(c3ccccc3OC)C2C1=O (stereo not drawn)	none (no result: L major viab, WT yeast gro inh, PMI act satM6P, PMI activator)
CCOC(=O)c1ccc[n+](CC(=O)Nc2cc(C(F)(F)F)ccc2Cl)c1	none
CCC1=Nc2cc(C(=O)NCc3ccco3)ccc2Sc2ccc(Cl)cc21	L major viab 68
CCOCCCn1c(=NC(=O)c2cccs2)c(C#N)cc2c(=O)n3ccccc3nc21	none (no result: L major viab, WT yeast gro inh, Rad51 HR inh, PMI act satM6P, PMI activator)
CCCCCCCCCC(=O)N/N=C(\C)c1cccnc1	none
COc1ccc(-n2cc(CNCCc3cnc[nH]3)c(-c3cccc(F)c3)n2)cc1	L major viab 100 (no result: PMI act satM6P, PMI activator)
CC1=C(OC(=O)c2ccccc2)C(C)(C)C(c2ccc(Br)cc2)OC1=O (stereo not drawn)	WT yeast gro inh 66.0 (no result: Rad51 HR inh)
CCOc1ccccc1NC(C)C(=O)Nc1cc(C(F)(F)F)ccc1N1CCOCC1 (stereo not drawn)	WT yeast gro inh 69
C[C@H](NC(CCc1ccccc1)C(=O)O)C(=O)N1CCC[C@H]1C(=O)O (stereo partly drawn)	none (no result: L major viab, WT yeast gro inh, m-calpain inh, PMI act satM6P, PMI activator)
COc1ccc(S(=O)(=O)N2CCOCC2)cc1NC(=O)CSc1nnc(C2CC2)n1N	none
CC1CC2OC(=O)C3(C)CCCC(C)(C23)C1(O)CCc1ccoc1 (stereo not drawn)	none (no result: L major viab, WT yeast gro inh, PMI act satM6P, PMI activator)
Oc1c(I)cc(Cl)c2cccnc12	none (no result: Rad51 HR inh)
CC(C)Cc1nc2sc3c(c2c(=O)n1N)CC(C)(C)OC3	none (no result: L major viab, WT yeast gro inh, PMI act satM6P, PMI activator)
Cc1onc(-c2ccccc2Cl)c1C(=O)N1CC(C)OC(C)C1 (stereo not drawn)	none
CCN(CC)CCNC(=O)Cn1nc(Cc2ccccc2)c2ccccc2c1=O	WT yeast gro inh 59.9
COc1cccc(OCCCCCN2CCOCC2)c1	L major viab 99
Cc1c(CN2CCC(CO)(Cc3ccccc3)CC2)c2ccccc2n1C	none (no result: PMI act satM6P, PMI activator)
COc1c(F)c(F)c(C(=O)Nc2ccc(N3CCN(Cc4ccccc4)CC3)cc2)c(F)c1F	L major viab 52
Cc1ccc(-n2cc(CNCC3CC(=O)N(C4CC4)C3)c(-c3cccc(C)c3)n2)cc1 (stereo not drawn)	none (no result: Rad51 HR inh)
COc1ccc(/C(C)=N/Nc2ccc(C(=O)O)cc2)cc1OC	L major viab 51, PMI act satM6P 2.5 (no result: Rad51 HR inh)
CCC1=Nc2cc(C(=O)NCc3ccco3)ccc2Sc2ccccc21	L major viab 70
CCCOc1ccccc1N/C(=N/c1nc(C)cc(C)n1)NC(=O)COc1ccc(OC)cc1	L major viab 97, Rad51 HR inh 97
CC(C)NC(=O)CSc1nc(Cc2cccs2)nc2ccccc12	none
CCOC(=O)C1=C(C)N=C2SCCC(=O)N2[C@@H]1/C=C/c1ccccc1	none
COc1ccc(-c2nc(C)c(C(C)=O)n2O)cc1[N+](=O)[O-]	none
Cc1cc2cc(CN(Cc3ccco3)S(=O)(=O)c3c(C)ccc4nsnc34)c(=O)[nH]c2cc1C	L major viab 76
O=C(CCNc1ccc(Cl)c(C(F)(F)F)c1)c1ccco1	none
O=C(N1CCOCC1)N1CCN(c2nc(-c3ccccc3)cs2)CC1	none
CCSC1=N/C(=C\C=C2/Oc3ccccc3N2CC)C(=O)S1	none (no result: L major viab, WT yeast gro inh, PMI act satM6P, PMI activator)
COc1ccc(-n2nc3c(N)n[nH]c3cc2=O)cc1	PMI act satM6P 2
C/C(=N\Nc1ccc(Cl)cc1)c1ccccn1	PMI act satM6P 2.1
CCCCCCSc1nnc(-c2cnn(-c3ccccc3)c2-n2cccc2)n1C	m-calpain inh 56
Cc1ccccc1Cn1c(=N)n(CC(O)c2ccco2)c2ccccc21 (stereo not drawn)	L major viab 78
COc1cc2c(cc1OC)C(c1cccs1)N(C(=O)C(C)C)CC2 (stereo not drawn)	L major viab 73
Cc1cccc(NC(=O)c2ccc(CN3CCN(Cc4ccccc4)CC3)cc2)c1	L major viab 100
O=C(c1cccc2ccccc12)N1CCN(c2ccc([N+](=O)[O-])c(NCc3ccco3)c2)CC1	L major viab 55
O=C1/C(=C/c2ccncc2)CCc2ccccc21	none (no result: L major viab, WT yeast gro inh, PMI act satM6P, PMI activator)
COc1c(C)cc(C(=O)C2CCCN(C(=O)c3snnc3C)C2)cc1C (stereo not drawn)	none (no result: Rad51 HR inh)
COc1ccc(C(=O)Nc2ccc(Cl)cc2C(=O)NCCN2CCOCC2)cc1	WT yeast gro inh 71
COc1ccc(-c2cc(C(=O)Nc3ccccc3O)c3ccccc3n2)cc1OC	none
Cc1cc(C)n2nc(C(=O)Nc3ccc4c(c3)OCO4)nc2n1	L major viab 67.3
CC(=O)c1cccc(NC(=O)c2ccc(N(Cc3ccc(C)cc3)S(C)(=O)=O)cc2)c1	L major viab 53
COc1ccc(/C=C/C(=O)O)cc1S(=O)(=O)N1CCC(C)CC1	none (no result: L major viab, WT yeast gro inh, Rad51 HR inh, PMI act satM6P, PMI activator)
O=C(c1ccc(Cl)cc1)N1CCCCC(Cl)C1=O (stereo not drawn)	none
CC(=O)CC(C)(C)NC(C)=S	none (no result: L major viab, WT yeast gro inh, PMI act satM6P, PMI activator)
O=C(COc1ccc(Br)cc1Cl)NC(=O)Nc1ccc2c(c1)OCCO2	none
